Read-outs that look alike come from different tables or passages of the source.
Legend:
Dye aggregation = type: physicochemical; details: for slope of double log plot of monomer versus dimer concentration / dissociation equilibrium constant for dimerization (Kdim): assembly buffer; for dissociation equilibrium constant for dimerization (Kdim): 1 h at 37°C, mean ± S.D.
human 2N4R tau [1] = molecular target: T1, human 2N4R tau (Homo sapiens, UniProt P10636); experiment: Filter trap assay for ODS-induced fibrillization of tau; type: biochemical
human 2N4R tau [2] = molecular target: T1, human 2N4R tau; details: electron microscopy assay format
[3] = test system: sarkosyl-insoluble tau in organotypic slices from JNPL3 transgenic mice (human tau P301L); experiment: Organotypic slice culture, sarkosyl-insoluble tau; type: cell-based
Method in brief: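 Cortex/hippocampus of postnatal day-10 JNPL3 mice cut at 400 μm and cultured on membrane inserts 14 days (25% serum). One hemisphere given test compound (0.1 nM–1 μM) for 7 days; contralateral hemisphere given 0.008% DMSO. RIPA extracts equalised for protein, incubated in 1% sarkosyl, spun at 100,000g. Pellet immunoblotted with CP27. Densitometry n = 3, normalised to vehicle; Student's t test.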

cell culture models = cell culture models ref 21, 26, 25; cited from earlier work
[4] = test system: organotypic slices from JNPL3 transgenic mice; experiment: Organotypic slice culture, cleaved PARP1 and α-tubulin levels; type: cell-based; details: seven days
human 2N4R tau [5] = molecular target: T1, human 2N4R tau; details: near physiological buffer conditions and tau concentrations ref 9; cited from earlier work

T1 sequence (P10636 1-441 isoform P10636-8): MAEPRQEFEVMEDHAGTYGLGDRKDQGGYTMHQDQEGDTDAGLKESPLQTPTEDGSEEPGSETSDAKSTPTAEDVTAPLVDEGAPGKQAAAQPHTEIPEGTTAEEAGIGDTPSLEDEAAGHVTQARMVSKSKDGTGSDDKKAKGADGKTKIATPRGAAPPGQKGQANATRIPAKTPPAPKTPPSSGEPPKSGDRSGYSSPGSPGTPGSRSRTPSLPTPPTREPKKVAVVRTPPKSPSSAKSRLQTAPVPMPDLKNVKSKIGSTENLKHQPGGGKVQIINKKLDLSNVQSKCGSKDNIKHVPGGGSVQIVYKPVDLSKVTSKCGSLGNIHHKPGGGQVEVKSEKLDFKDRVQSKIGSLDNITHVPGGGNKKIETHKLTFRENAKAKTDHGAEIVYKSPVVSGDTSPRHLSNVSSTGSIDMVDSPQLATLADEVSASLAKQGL

CC(/C=C1\Sc2ccccc2N1CCCS(=O)(=O)[O-])=C\c1sc2ccccc2[n+]1CCCS(=O)(=O)[O-].CC[n+]1ccccc1 [Compound 12]
slope of double log plot of monomer versus dimer concentration (Dye aggregation): 1.8 ± 0.1 | dissociation equilibrium constant for dimerization (Kdim) (Dye aggregation): 7.5 ± 0.4 µM | inhibitory activity (human 2N4R tau [1]; at up to 10 μM concentration): completely lost

CCN1/C(=C/C=C/c2oc3ccccc3[n+]2CC)Oc2ccccc21.[I-] [Compound 6]
inhibitory activity (human 2N4R tau [1]; at the highest concentration tested): essentially no inhibitory activity

CN(C)c1ccc2nc3ccc(N(C)C)cc3[s+]c2c1.[Cl-] [Methylene blue, 3,7-bis(dimethylamino)phenothiazin-5-ium chloride]
behaviour as antagonist (human 2N4R tau [2]): partial antagonist

CCCN1/C(=C/C=C/C2=[N+](CCC)c3ccccc3C2(C)C)C(C)(C)c2ccccc21.[I-] [Compound 9]
reduction of inhibitory potency (human 2N4R tau [1]; 9 (three-carbon N-alkyl) versus 8 (two-carbon)): ~ 3 fold

CCN1/C(=C/C(C)=C/c2sc3ccccc3[n+]2CC)Sc2ccccc21.[I-] [Compound 11, 3,3’-diethyl-9-methylthiacarbocyanine iodide]
slope of double log plot of monomer versus dimer concentration (Dye aggregation): 2.3 ± 0.1 | dissociation equilibrium constant for dimerization (Kdim) (Dye aggregation): 20.9 ± 0.7 µM | concentration for dimerization relative to 1 (Dye aggregation; higher than 1 under identical conditions): 10.0 ± 0.2 fold | decrease of IC50 by methyl meso substituent (human 2N4R tau [1]; 11 versus hydrogen meso compound): 3 fold | IC50 (human 2N4R tau [1]; IC50, filter trap assay): ~300 nM | effect on tau aggregation ([3]; 100 nM, seven days): Inhibitory activity was lost | effect on tau aggregation ([3]; 300 nM and above, seven days): tau aggregation was induced | tau aggregation relative to DMSO vehicle alone ([3]; 1 – 10 nM, seven days): ~ 50% | lowest media concentration inhibiting tau aggregation ([3]; organotypic slices): 1 nM | concentration initiating apoptosis and collapse of the microtubule cytoskeleton (cell culture models): > 300 nM | levels of α-tubulin ([4]; 1 nM): unchanged | levels of α-tubulin ([4]; 1 μM): depletion of α-tubulin | levels of cleaved PARP1 ([4]; any tested concentration): did not increase

CCN1/C(=C/C=C/C=C/C=C/c2sc3ccccc3[n+]2CC)Sc2ccccc21.[I-] [Compound 5]
slope of double log plot of monomer versus dimer concentration (Dye aggregation): 1.7 ± 0.1 | dissociation equilibrium constant for dimerization (Kdim) (Dye aggregation): 0.68 ± 0.04 µM

CCN1/C(=C/C=C/C2=[N+](CC)c3ccccc3C2(C)C)C(C)(C)c2ccccc21.[I-] [Compound 8]
dimerization (Dye aggregation; any concentration tested up to 96 μM): did not dimerize

CCCCCCN1/C(=C/C=C/c2sc3ccccc3[n+]2CCCCCC)Sc2ccccc21.[I-] [Compound 10]
inhibitory activity (human 2N4R tau [1]; at up to 10 μM concentration): completely eliminated activity

CCC(/C=C1\Sc2ccc(OC)cc2N1CCO)=C\c1sc2ccc(OC)cc2[n+]1CCO.[I-] [Compound 1]
IC50 (human 2N4R tau [5]): submicromolar
